Reference: ChEMBL document CHEMBL3259517, “Synthesis and evaluation of phosphorus containing, specific CDK9/CycT1 inhibitors” (J Med Chem, 2014)
One block for each compound: values may come before it. Calls of active or inactive are those of the source. No cut-off for these calls is given here.

How the values were obtained:
CDK9/cyclin T1 [1] = target: T1, CDK9/cyclin T1 (Homo sapiens, UniProt P50750); test: Inhibition of CDK9/CycT1 (unknown origin) using TAMRA-Rbtide and ATP as substrate after 1 hr; format: protein-complex assay
T1 sequence (O60563 whole entry): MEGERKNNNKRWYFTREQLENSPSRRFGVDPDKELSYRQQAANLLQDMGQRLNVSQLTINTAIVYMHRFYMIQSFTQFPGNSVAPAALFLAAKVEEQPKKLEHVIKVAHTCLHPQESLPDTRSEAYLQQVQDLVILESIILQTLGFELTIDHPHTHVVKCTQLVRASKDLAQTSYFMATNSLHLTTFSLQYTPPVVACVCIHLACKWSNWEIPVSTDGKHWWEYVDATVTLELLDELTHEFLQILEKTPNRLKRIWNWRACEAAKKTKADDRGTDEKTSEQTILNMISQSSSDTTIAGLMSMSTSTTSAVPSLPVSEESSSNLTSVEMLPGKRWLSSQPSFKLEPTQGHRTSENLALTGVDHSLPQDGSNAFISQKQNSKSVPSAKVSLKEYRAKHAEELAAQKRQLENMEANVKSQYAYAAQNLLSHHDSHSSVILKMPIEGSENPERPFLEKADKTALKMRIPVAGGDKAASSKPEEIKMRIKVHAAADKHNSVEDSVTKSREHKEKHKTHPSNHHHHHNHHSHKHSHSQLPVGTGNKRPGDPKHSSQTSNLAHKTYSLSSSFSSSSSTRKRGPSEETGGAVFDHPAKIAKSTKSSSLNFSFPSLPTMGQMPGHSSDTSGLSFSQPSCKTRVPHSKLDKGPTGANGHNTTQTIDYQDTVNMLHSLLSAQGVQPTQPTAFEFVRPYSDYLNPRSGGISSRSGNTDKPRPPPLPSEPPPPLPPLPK
T1 sequence (P50750 whole entry): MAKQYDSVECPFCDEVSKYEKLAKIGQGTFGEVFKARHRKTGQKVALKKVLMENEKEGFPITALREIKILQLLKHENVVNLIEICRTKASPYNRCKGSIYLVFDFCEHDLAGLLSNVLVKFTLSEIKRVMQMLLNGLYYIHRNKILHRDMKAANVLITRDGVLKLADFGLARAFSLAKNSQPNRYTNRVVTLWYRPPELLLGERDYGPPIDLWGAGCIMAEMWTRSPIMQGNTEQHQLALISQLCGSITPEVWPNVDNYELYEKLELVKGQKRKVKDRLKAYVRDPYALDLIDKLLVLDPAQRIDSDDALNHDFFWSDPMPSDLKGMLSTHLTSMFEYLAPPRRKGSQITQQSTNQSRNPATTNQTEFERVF

[2] = target: Cyclin-dependent kinase 2/cyclin E1 (Homo sapiens) (UniProt P24864+P24941); test: Inhibition of CDK2/CycE (unknown origin) using FAM labeled peptide as substrate at 1 uM by IMAP FAM FP assay; format: protein-complex assay
Outline: (§1)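 Run by contract partners as an IMAP fluorescence polarization assay. […] Enzyme amount was set to give 50% substrate turnover. Compounds were added in DMSO, IMAP binding solution added after the kinase step, then FP read.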

[3] = target: Cyclin-dependent kinase 4/cyclin D1 (Homo sapiens) (UniProt P11802+P24385); test: Inhibition of CDK4/CycD1 (unknown origin) using FAM labeled peptide as substrate at 1 uM by IMAP FAM FP assay; format: protein-complex assay; outline: as §1
[4] = target: T2, CDK9/cyclin T1 (Homo sapiens) (UniProt O60563+P50750); test: Inhibition of CDK9/CycT1 (unknown origin) using TAMRA-Rbtide and ATP as substrate at 1 uM after 1 hr; format: protein-complex assay
CDK9/cyclin T1 [5] = target: T1, CDK9/cyclin T1; test: Inhibition of CDK9/CycT1 (unknown origin) expressed in HEK293 cells using GST-CTDII as substrate
CDK9/cyclin T1 [6] = target: T1, CDK9/cyclin T1; test: Inhibition of CDK9/CycT1 (unknown origin); format: protein-complex assay
[7] = Cytotoxicity against human MT4 cells assessed as cell viability at 2500 nM after 7 days by MTT assay relative to control; format: cell-based; settings: read-out: Activity
Outline: (§2)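 MT4 cells (2−3 × 10⁴/well) in RPMI1640 with 10% FCS, penicillin and streptomycin, exposed to compound at 2500 or 1250 nM for 7 days at 37 °C, 5% CO2. MTT added for 4 h, supernatant removed, formazan dissolved in DMSO, absorbance read at 540 nm. Viability expressed relative to untreated cells (100%).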

[8] = Cytotoxicity against human MT4 cells assessed as cell viability at 1250 nM after 7 days by MTT assay relative to control; format: cell-based; settings: read-out: Activity; outline: as §2
[9] = test system: Human immunodeficiency virus 1; test: Antiviral activity against HIV1 HTLV-3B infected in human MT4 cells assessed as inhibition of virus proliferation by measuring host cell viability at 1250 nM relative to control; format: functional
Outline: (§3)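 HIV-1 HTLV-IIIB (3400 TCID50/mL per well; titre set by virus yield assay) infected MT4 cells, 2−3 × 10⁴/well in RPMI1640 with 10% FCS, penicillin and streptomycin, cultured as for the 7-day viability assay (37 °C, 5% CO2). Test compounds were at 1250 nM and AZT control at 25 nM. Read-out was MTT (4 h, DMSO, A540), given relative to infected untreated cells (100%).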

[10] = target: Interleukin-1 receptor-associated kinase 3 (Homo sapiens) (UniProt Q9Y616); test: Binding to IRAK3 (unknown origin) at 1 uM
[11] = target: Tyrosine-protein kinase ABL1 (Homo sapiens) (UniProt P00519); test: Inhibition of ABL (unknown origin) at 1 uM
[12] = target: RAC-alpha serine/threonine-protein kinase (Homo sapiens) (UniProt P31749); test: Inhibition of AKT1 (unknown origin) at 1 uM
[13] = target: Tyrosine-protein kinase receptor UFO (Homo sapiens) (UniProt P30530); test: Inhibition of AXL (unknown origin) at 1 uM
[14] = target: Serine/threonine-protein kinase B-raf (Homo sapiens) (UniProt P15056); test: Inhibition of bRAF (unknown origin) at 1 uM
Chain of Serine/threonine-protein kinase B-raf (Homo sapiens) (P15056 whole entry): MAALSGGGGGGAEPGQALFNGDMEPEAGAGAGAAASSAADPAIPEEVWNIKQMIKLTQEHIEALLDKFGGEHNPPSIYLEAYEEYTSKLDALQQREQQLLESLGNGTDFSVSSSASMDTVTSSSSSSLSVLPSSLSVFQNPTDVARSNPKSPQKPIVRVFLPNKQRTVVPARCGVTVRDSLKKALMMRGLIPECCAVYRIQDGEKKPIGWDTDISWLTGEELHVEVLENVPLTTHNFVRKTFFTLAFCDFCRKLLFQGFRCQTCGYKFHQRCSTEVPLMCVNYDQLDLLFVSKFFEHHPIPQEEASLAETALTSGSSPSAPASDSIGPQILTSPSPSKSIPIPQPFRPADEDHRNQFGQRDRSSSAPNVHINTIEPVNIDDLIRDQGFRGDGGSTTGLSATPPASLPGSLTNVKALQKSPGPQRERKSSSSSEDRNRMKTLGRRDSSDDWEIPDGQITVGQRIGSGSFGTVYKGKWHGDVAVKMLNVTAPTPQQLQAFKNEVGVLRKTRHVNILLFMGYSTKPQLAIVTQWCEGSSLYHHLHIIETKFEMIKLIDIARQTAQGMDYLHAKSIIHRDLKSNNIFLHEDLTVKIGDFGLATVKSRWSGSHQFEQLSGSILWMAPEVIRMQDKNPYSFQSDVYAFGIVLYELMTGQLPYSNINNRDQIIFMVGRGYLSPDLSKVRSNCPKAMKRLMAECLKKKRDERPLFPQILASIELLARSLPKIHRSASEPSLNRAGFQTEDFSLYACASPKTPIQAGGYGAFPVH

[15] = target: Serine/threonine-protein kinase Chk1 (Homo sapiens) (UniProt O14757); test: Inhibition of CHK1 (unknown origin) at 1 uM
[16] = target: Mast/stem cell growth factor receptor Kit (Homo sapiens) (UniProt P10721); test: Inhibition of cKIT (unknown origin) at 1 uM
[17] = target: Hepatocyte growth factor receptor (Homo sapiens) (UniProt P08581); test: Inhibition of cMET (unknown origin) at 1 uM
[18] = target: Tyrosine-protein kinase CSK (Homo sapiens) (UniProt P41240); test: Inhibition of CSK (unknown origin) at 1 uM
Chain of Tyrosine-protein kinase CSK (Homo sapiens) (P41240 2-450 limits assumed): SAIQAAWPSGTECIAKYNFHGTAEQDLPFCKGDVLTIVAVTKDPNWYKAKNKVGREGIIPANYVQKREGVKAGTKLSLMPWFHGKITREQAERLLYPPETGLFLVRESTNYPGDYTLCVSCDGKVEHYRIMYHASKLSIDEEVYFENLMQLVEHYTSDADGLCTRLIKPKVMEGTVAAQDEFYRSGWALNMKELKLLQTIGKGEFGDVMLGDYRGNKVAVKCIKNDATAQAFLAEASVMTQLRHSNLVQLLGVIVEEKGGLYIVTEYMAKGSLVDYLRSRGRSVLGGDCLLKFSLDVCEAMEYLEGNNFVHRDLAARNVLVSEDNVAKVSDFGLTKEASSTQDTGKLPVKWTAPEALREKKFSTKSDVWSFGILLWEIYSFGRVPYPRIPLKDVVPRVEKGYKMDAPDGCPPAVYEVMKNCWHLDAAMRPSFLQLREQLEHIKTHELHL

[19] = target: Epithelial discoidin domain-containing receptor 1 (Homo sapiens) (UniProt Q08345); test: Inhibition of DDR1 (unknown origin) at 1 uM
[20] = target: Receptor tyrosine-protein kinase erbB-2 (Homo sapiens) (UniProt P04626); test: Inhibition of ERBB2 (unknown origin) at 1 uM
[21] = target: Fibroblast growth factor receptor 3 (Homo sapiens) (UniProt P22607); test: Inhibition of FGFR3 (unknown origin) at 1 uM
[22] = target: Receptor-type tyrosine-protein kinase FLT3 (Homo sapiens) (UniProt P36888); test: Inhibition of FLT3 (unknown origin) at 1 uM
Chain of Receptor-type tyrosine-protein kinase FLT3 (Homo sapiens) (P36888 whole entry): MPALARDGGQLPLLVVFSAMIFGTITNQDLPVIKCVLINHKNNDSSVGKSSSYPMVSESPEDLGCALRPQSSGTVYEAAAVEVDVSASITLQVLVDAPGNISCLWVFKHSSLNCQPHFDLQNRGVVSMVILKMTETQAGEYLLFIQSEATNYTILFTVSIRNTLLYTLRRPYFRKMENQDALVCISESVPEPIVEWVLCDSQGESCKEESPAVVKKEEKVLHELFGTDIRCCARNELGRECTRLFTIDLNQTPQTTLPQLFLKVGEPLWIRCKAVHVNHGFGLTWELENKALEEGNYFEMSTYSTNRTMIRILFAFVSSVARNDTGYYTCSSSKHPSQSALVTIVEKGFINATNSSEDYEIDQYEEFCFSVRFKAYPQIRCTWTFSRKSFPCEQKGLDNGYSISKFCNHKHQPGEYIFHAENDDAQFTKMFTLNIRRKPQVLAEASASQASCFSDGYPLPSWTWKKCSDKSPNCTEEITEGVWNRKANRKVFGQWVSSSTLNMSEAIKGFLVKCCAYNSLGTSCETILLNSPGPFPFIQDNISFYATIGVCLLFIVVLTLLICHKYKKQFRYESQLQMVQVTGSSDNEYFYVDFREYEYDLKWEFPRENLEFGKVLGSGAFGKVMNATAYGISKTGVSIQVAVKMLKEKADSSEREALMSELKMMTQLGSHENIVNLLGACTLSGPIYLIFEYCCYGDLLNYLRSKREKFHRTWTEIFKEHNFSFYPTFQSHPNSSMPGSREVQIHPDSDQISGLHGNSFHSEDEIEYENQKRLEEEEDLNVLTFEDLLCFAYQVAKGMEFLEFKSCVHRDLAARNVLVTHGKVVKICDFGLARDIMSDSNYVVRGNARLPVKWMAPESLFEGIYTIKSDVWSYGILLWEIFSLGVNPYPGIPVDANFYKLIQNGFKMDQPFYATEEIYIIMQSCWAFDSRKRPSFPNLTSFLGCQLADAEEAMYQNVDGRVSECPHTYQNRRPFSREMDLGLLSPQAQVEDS

[23] = target: Inhibitor of nuclear factor kappa-B kinase subunit beta (Homo sapiens) (UniProt O14920); test: Inhibition of IKKbeta (unknown origin) at 1 uM
Chain of Inhibitor of nuclear factor kappa-B kinase subunit beta (Homo sapiens) (O14920 whole entry): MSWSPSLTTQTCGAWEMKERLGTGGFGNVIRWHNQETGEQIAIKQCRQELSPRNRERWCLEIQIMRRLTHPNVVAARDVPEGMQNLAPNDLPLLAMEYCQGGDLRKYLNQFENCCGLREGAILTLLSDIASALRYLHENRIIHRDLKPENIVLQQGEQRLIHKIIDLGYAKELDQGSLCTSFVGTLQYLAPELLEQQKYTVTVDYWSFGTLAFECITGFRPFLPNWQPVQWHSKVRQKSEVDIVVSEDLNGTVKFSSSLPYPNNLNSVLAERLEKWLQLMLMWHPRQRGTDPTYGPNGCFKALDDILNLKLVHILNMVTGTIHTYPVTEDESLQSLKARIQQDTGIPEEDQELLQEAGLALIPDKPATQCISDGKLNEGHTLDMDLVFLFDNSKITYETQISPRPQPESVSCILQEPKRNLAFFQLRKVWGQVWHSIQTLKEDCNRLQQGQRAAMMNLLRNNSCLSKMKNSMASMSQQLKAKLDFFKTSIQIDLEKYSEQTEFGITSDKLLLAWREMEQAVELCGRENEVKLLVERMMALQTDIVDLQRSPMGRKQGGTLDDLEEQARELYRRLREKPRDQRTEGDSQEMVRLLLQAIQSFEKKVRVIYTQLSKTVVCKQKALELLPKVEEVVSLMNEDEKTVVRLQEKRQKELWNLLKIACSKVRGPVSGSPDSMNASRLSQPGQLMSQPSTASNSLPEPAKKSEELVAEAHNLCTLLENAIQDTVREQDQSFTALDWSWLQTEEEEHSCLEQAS

[24] = target: Insulin receptor (Homo sapiens) (UniProt P06213); test: Inhibition of INSR (unknown origin) at 1 uM
[25] = target: Interleukin-1 receptor-associated kinase 4 (Homo sapiens) (UniProt Q9NWZ3); test: Inhibition of IRAK4 (unknown origin) at 1 uM
[26] = target: Tyrosine-protein kinase JAK3 (Homo sapiens) (UniProt P52333); test: Inhibition of JAK3 (unknown origin) at 1 uM
[27] = target: Serine/threonine-protein kinase mTOR (Homo sapiens) (UniProt P42345); test: Inhibition of mTOR (unknown origin) at 1 uM
[28] = target: Serine/threonine-protein kinase PAK 1 (Homo sapiens) (UniProt Q13153); test: Inhibition of PAK1 (unknown origin) at 1 uM
[29] = target: Serine/threonine-protein kinase PAK 4 (Homo sapiens) (UniProt O96013); test: Inhibition of PAK4 (unknown origin) at 1 uM
[30] = target: Platelet-derived growth factor receptor beta (Homo sapiens) (UniProt P09619); test: Inhibition of PDGFRb (unknown origin) at 1 uM
[31] = target: Serine/threonine-protein kinase pim-1 (Homo sapiens) (UniProt P11309); test: Inhibition of PIM1 (unknown origin) at 1 uM
Chain of Serine/threonine-protein kinase pim-1 (Homo sapiens) (P11309 whole entry, looked up): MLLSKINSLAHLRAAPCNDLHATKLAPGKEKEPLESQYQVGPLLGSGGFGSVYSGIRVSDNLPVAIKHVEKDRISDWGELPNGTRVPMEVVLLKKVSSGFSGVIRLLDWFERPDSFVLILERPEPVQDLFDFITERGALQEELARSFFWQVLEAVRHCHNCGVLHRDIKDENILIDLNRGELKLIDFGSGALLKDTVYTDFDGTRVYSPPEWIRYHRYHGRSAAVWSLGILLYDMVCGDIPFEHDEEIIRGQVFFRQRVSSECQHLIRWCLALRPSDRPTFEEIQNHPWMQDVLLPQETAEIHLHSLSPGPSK

[32] = target: Protein kinase C alpha type (Homo sapiens) (UniProt P17252); test: Inhibition of PKCalpha (unknown origin) at 1 uM
[33] = target: Proto-oncogene tyrosine-protein kinase receptor Ret (Homo sapiens) (UniProt P07949); test: Inhibition of RET (unknown origin) at 1 uM
[34] = target: Rho-associated protein kinase 2 (Homo sapiens) (UniProt O75116); test: Inhibition of ROCK2 (unknown origin) at 1 uM
[35] = target: Proto-oncogene tyrosine-protein kinase Src (Homo sapiens) (UniProt P12931); test: Inhibition of SRC (unknown origin) at 1 uM
[36] = target: Tyrosine-protein kinase SYK (Homo sapiens) (UniProt P43405); test: Inhibition of SYK (unknown origin) at 1 uM
[37] = target: Angiopoietin-1 receptor (Homo sapiens) (UniProt Q02763); test: Inhibition of TIE2 (unknown origin) at 1 uM
[38] = target: High affinity nerve growth factor receptor (Homo sapiens) (UniProt P04629); test: Inhibition of TrkA (unknown origin) at 1 uM
[39] = target: Vascular endothelial growth factor receptor 2 (Homo sapiens) (UniProt P35968); test: Inhibition of VEGFR2 (unknown origin) at 1 uM
[40] = target: T2, CDK9/cyclin T1 (Homo sapiens); test: Competitive inhibition of CDK9/CycT1 (unknown origin) using ATP as substrate; format: protein-complex assay
Outline: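 Kinase inhibition measured with inhibitor held constant at 260 nM across five ATP concentrations, printed as 1.33, 4, 12 (K_mATP), 36 and 108 […]. Ki taken from measured IC50 via the Cheng−Prusoff equation, with the IC50/Ki ratio compared across ATP levels.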

[41] = test system: Human immunodeficiency virus 1; test: Antiviral activity against HIV1 HTLV-3B infected in human MT4 cells assessed as inhibition of virus proliferation by measuring host cell viability at 25 nM relative to control; format: functional; outline: as §3

- IC50 (CDK9/cyclin T1 [1]): 327 nM
- inhibition [2]: 18%
- inhibition [3]: 22%
- inhibition [4]: 96%
SMILES: CCOP(=O)(CC)Cc1cccc(Nc2cc(-c3cccc(N)c3)ncn2)c1 (stereo not drawn)

- IC50 (CDK9/cyclin T1 [5]): 52 nM
SMILES: COc1ccccc1-c1cc(Nc2cccc(S(N)(=O)=O)c2)ncn1

- IC50 (CDK9/cyclin T1 [5]): 30 nM
SMILES: COc1ccccc1-c1cc(Nc2ccc(C)c(NS(C)(=O)=O)c2)ncn1

- IC50 (CDK9/cyclin T1 [6]): 170 nM
SMILES: COc1ccccc1-c1cc(Nc2cccc(NS(N)(=O)=O)c2)ncn1

Continued, compound first:

SMILES: Cc1ccc(Nc2cc(-c3cccc(N)c3)ncn2)cc1NS(C)(=O)=O
- IC50 (CDK9/cyclin T1 [6]): 129 nM

SMILES: CCCP(=O)(O)Cc1cccc(Nc2cc(-c3ccccc3OCc3ccccc3)ncn2)c1
- IC50 (CDK9/cyclin T1 [1]): 142 nM
- viability at 168 h, 2.5 µM [7]: 141%
- viability at 168 h, 1.25 µM [8]: 158%
- Host cell viability relative to infected untreated cells [9]: 141%
- residual activity [10]: 18%

SMILES: CCOP(=O)(CC)Cc1cccc(Nc2cc(-c3ccccc3OC)ncn2)c1 (stereo not drawn)
- IC50 (CDK9/cyclin T1 [1]): 197 nM
- inhibition [2]: 36%
- inhibition [3]: 24%
- inhibition [4]: 98%
- inhibition [11]: 20%
- inhibition [12]: 11%
- inhibition [13]: 21%
- inhibition [14]: 0%
- inhibition [15]: 12%
- inhibition [16]: 28%
- inhibition [17]: 22%
- inhibition [18]: 24%
- inhibition [19]: 13%
- inhibition [20]: 11%
- inhibition [21]: 8%
- inhibition [22]: 12%
- inhibition [23]: 15%
- inhibition [24]: 12%
- inhibition [25]: 16%
- inhibition [26]: 9%
- inhibition [27]: 3%
- inhibition [28]: 20%
- inhibition [29]: 25%
- inhibition [30]: 18%
- inhibition [31]: 8%
- inhibition [32]: 8%
- inhibition [33]: 34%
- inhibition [34]: 14%
- inhibition [35]: 18%
- inhibition [36]: 8%
- inhibition [37]: 10%
- inhibition [38]: 8%
- inhibition [39]: 11%
- viability at 168 h, 2.5 µM [7]: 94%
- viability at 168 h, 1.25 µM [8]: 94%
- Host cell viability relative to infected untreated cells [9]: 105%
- competitive inhibition (qualitative) [40]: Active

SMILES: CCCP(=O)(Cc1cccc(Nc2cc(-c3ccccc3OC)ncn2)c1)OCC (stereo not drawn)
- IC50 (CDK9/cyclin T1 [1]): 296 nM
- inhibition [2]: 23%
- inhibition [3]: 14%
- inhibition [4]: 95%
- inhibition [11]: 9%
- inhibition [12]: -1%
- inhibition [13]: 7%
- inhibition [14]: 5%
- inhibition [15]: 14%
- inhibition [16]: 16%
- inhibition [17]: 6%
- inhibition [18]: 14%
- inhibition [19]: 7%
- inhibition [20]: 5%
- inhibition [21]: 1%
- inhibition [22]: 6%
- inhibition [23]: 7%
- inhibition [24]: 2%
- inhibition [25]: 9%
- inhibition [26]: 0%
- inhibition [27]: 9%
- inhibition [28]: 10%
- inhibition [29]: 19%
- inhibition [30]: 2%
- inhibition [31]: -2%
- inhibition [32]: 9%
- inhibition [33]: 16%
- inhibition [34]: 7%
- inhibition [35]: 4%
- inhibition [36]: -1%
- inhibition [37]: 5%
- inhibition [38]: -1%
- inhibition [39]: 6%
- viability at 168 h, 2.5 µM [7]: 81%
- viability at 168 h, 1.25 µM [8]: 66%
- Host cell viability relative to infected untreated cells [9]: 131%
- competitive inhibition (qualitative) [40]: Active

SMILES: Cc1cn([C@H]2C[C@H](N=[N+]=[N-])[C@@H](CO)O2)c(=O)[nH]c1=O [ZIDOVUDINE]
- Activity [41]: 132%
